Measurements as given in ChEMBL document CHEMBL1142703, “Novel ligands for the chemokine receptor-3 (CCR3): a receptor-modeling study based on 5D-QSAR” (J Med Chem, 2005).

molecular target: T1, C-C chemokine receptor type 3 (Homo sapiens, UniProt P51677); assay: Inhibition of [125I]eotaxin-1 binding to human chemokine receptor (hCCR3-C1)
T1 sequence (P51677 whole entry): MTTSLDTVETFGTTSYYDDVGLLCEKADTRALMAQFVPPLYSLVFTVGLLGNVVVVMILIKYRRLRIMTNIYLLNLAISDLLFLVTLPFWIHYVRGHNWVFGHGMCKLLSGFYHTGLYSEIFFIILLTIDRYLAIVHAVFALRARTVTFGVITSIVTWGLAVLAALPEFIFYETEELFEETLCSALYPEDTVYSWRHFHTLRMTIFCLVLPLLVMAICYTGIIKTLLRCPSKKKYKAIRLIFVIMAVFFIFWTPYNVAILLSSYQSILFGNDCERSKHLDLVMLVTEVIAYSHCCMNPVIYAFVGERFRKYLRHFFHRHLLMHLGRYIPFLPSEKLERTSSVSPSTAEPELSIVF
Method in brief: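 K562 leukemia myelogenic blast cells transfected with human CCR3 (hCCR3-C1). Binding of the radioligand 125I-eotaxin-1 was measured in a scintillation proximity format. Controls: specific binding with no displacer added, and nonspecific binding with unlabeled eotaxin or test compound added. Bound radioactivity was counted by scintillation. Ki was obtained by iterative fitting of the data to a law-of-mass-action model.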

Row | Ki | Structure (SMILES)
1 | 517 nM | Cc1cc(C)cc(CCNCC(c2ccc(-c3ccccc3)cc2)N2CCN(C3CCCCC3)CC2)c1 (stereo unspecified)
2 | 3810 nM | CN1CCN(C(CNC(=O)Nc2cc(Cl)cc(Cl)c2)c2ccc(N(C)C)cc2)CC1 (stereo unspecified)
3 | 477 nM | COc1ccc(CCNCC(c2ccc(C(F)(F)F)cc2)N2CCN(C3CCCCC3)CC2)cc1 (stereo unspecified)
4 | 830 nM | COc1ccc(C(CNC(=O)Nc2cc(Cl)cc(Cl)c2)N2CCN(C3CCCCC3)CC2)cc1 (stereo unspecified)
5 | 11200 nM | CC(C)(C)c1ccc(C(CNC(=O)Cc2ccccc2)N2CCN(c3ccccc3)CC2)cc1 (stereo unspecified)
6 | 1110 nM | O=C(NCC(c1ccc(C(F)(F)F)cc1)N1CCN(C2CCCCC2)CC1)Nc1ccc(F)cc1 (stereo unspecified)
7 | 296 nM | CC(C)CC(CNC(=O)Nc1cc(Cl)cc(Cl)c1)N1CCN(C2CCCCC2)CC1 (stereo unspecified)
8 | 8970 nM | CN1CCN(C(CNCCc2ccc(C(F)(F)F)cc2)c2ccccc2)CC1 (stereo unspecified)
9 | 1980 nM | COc1ccc(NC(=O)NCC(c2ccc(C(C)(C)C)cc2)N2CCN(C3CCCCC3)CC2)cc1 (stereo unspecified)
10 | 1200 nM | Fc1ccc(CCNCC(c2ccc(C(F)(F)F)cc2)N2CCN(c3ccccc3)CC2)cc1 (stereo unspecified)
11 | 1040 nM | COc1ccc(C(CNCCc2ccccc2)N2CCN(C3CCCCC3)CC2)cc1 (stereo unspecified)
12 | 429 nM | CC(C)CC(CNC(=O)Nc1ccc(Cl)cc1)N1CCN(C2CCCCC2)CC1 (stereo unspecified)
13 | 479 nM | O=C(NCC(c1ccc(C(F)(F)F)cc1)N1CCN(C2CCCCC2)CC1)Nc1ccccc1 (stereo unspecified)
14 | 393 nM | COc1ccc(CCNCC(c2ccc(C(F)(F)F)cc2)N2CCN(c3ccccc3)CC2)cc1 (stereo unspecified)
15 | 326 nM | Cc1cc(C)cc(NC(=O)NCC(c2ccc(-c3ccccc3)cc2)N2CCN(C3CCCCC3)CC2)c1 (stereo unspecified)
16 | 2050 nM | CC(C)(C)c1ccc(NC(=O)NCC(c2ccc(C(C)(C)C)cc2)N2CCN(C3CCCCC3)CC2)cc1 (stereo unspecified)
17 | 768 nM | COc1ccc(CCNCC(c2ccc(C(C)(C)C)cc2)N2CCN(c3ccccc3)CC2)cc1 (stereo unspecified)
18 | 10300 nM | CC(C)(C)c1ccc(C(CNC(=O)Cc2ccc(C(F)(F)F)cc2)N2CCN(C3CCCCC3)CC2)cc1 (stereo unspecified)
19 | 224 nM | CC(C)(C)c1ccc(C(CNCCc2cc(Cl)cc(Cl)c2)N2CCN(C3CCCCC3)CC2)cc1 (stereo unspecified)

Row | Ki | Structure (SMILES)
20 | 910 nM | COc1ccc(C(CNC(=O)Nc2ccc(C(C)(C)C)cc2)N2CCN(C3CCCCC3)CC2)cc1 (stereo unspecified)
21 | 316 nM | Cc1ccc(NC(=O)NCC(c2ccc(-c3ccccc3)cc2)N2CCN(C3CCCCC3)CC2)cc1 (stereo unspecified)
22 | 231 nM | CC(C)(C)c1ccc(C(CNCCc2ccc(C(F)(F)F)cc2)N2CCN(C3CCCCC3)CC2)cc1 (stereo unspecified)
23 | 488 nM | COc1ccccc1CCNCC(c1ccc(C(C)(C)C)cc1)N1CCN(c2ccccc2)CC1 (stereo unspecified)
24 | 629 nM | COc1ccc(C(CNCCc2ccc(C(C)(C)C)cc2)N2CCN(C3CCCCC3)CC2)cc1 (stereo unspecified)
25 | 5180 nM | CN1CCN(C(CNC(=O)Nc2cc(Cl)cc(Cl)c2)c2ccc(C(F)(F)F)cc2)CC1 (stereo unspecified)
26 | 346 nM | COc1ccc(CCNCC(c2ccc(C(C)(C)C)cc2)N2CCN(C3CCCCC3)CC2)cc1 (stereo unspecified)
27 | 932 nM | O=C(NCC(c1ccc(C(F)(F)F)cc1)N1CCN(C2CCCCC2)CC1)Nc1cc(Cl)cc(Cl)c1 (stereo unspecified)
28 | 895 nM | Fc1ccc(CCNCC(c2ccc(C(F)(F)F)cc2)N2CCN(C3CCCCC3)CC2)cc1 (stereo unspecified)
29 | 1720 nM | CN(C)c1ccc(NC(=O)NCC(c2ccc(C(C)(C)C)cc2)N2CCN(C3CCCCC3)CC2)cc1 (stereo unspecified)
30 | 1670 nM | CN(C)c1ccc(C(CNCCc2ccc(C(F)(F)F)cc2)N2CCN(c3ccccc3)CC2)cc1 (stereo unspecified)
31 | 897 nM | COc1ccccc1C(CNC(=O)Nc1cc(Cl)cc(Cl)c1)N1CCN(C2CCCCC2)CC1 (stereo unspecified)
32 | 929 nM | COc1ccc(C(CNCCc2ccc(C(F)(F)F)cc2)N2CCN(C3CCCCC3)CC2)cc1 (stereo unspecified)
33 | 1070 nM | Cc1ccc(NC(=O)NCC(c2ccc(C(F)(F)F)cc2)N2CCN(C3CCCCC3)CC2)cc1 (stereo unspecified)
34 | 5380 nM | COc1ccccc1C(CNC(=O)Nc1ccc(F)cc1)N1CCN(C2CCCCC2)CC1 (stereo unspecified)
35 | 2250 nM | COc1ccc(C(CNC(=O)Nc2ccc(C)cc2)N2CCN(C3CCCCC3)CC2)cc1 (stereo unspecified)
36 | 312 nM | CN(C)c1ccc(CCNCC(c2ccc(C(C)(C)C)cc2)N2CCN(C3CCCCC3)CC2)cc1 (stereo unspecified)
37 | 8850 nM | COc1ccccc1CC(=O)NCC(c1ccc(C(C)(C)C)cc1)N1CCN(c2ccccc2)CC1 (stereo unspecified)

Second part, the compound before the results:

Row | Structure (SMILES) | Ki
38 | COc1ccc(C(CNCCc2cc(Cl)cc(Cl)c2)N2CCN(C3CCCCC3)CC2)cc1 (stereo unspecified) | 62 nM
39 | COc1ccccc1CCNCC(c1ccccc1OC)N1CCN(c2ccccc2)CC1 (stereo unspecified) | 1580 nM
40 | O=C(Cc1cc(Cl)cc(Cl)c1)NCC(c1ccccc1)N1CCN(C2CCCCC2)CC1 (stereo unspecified) | 62500 nM
41 | COc1ccc(C(CNC(=O)Nc2ccc(C(F)(F)F)cc2)N2CCN(C3CCCCC3)CC2)cc1 (stereo unspecified) | 1530 nM
42 | COc1ccccc1CCNCC(c1ccc(C(C)(C)C)cc1)N1CCN(C2CCCCC2)CC1 (stereo unspecified) | 216 nM
43 | Clc1cc(Cl)cc(CCNCC(c2ccccc2)N2CCN(C3CCCCC3)CC2)c1 (stereo unspecified) | 80 nM
44 | COc1ccc(C(CNC(=O)Cc2ccccc2)N2CCN(c3ccccc3)CC2)cc1 (stereo unspecified) | 40200 nM
45 | COc1ccccc1C(CNCCc1cc(Cl)cc(Cl)c1)N1CCN(C2CCCCC2)CC1 (stereo unspecified) | 344 nM
46 | Cc1ccc(CC(=O)NCC(c2ccccc2)N2CCN(c3ccccc3)CC2)cc1 (stereo unspecified) | 26900 nM
47 | Cc1ccc(NC(=O)NCC(c2ccc(C(F)(F)F)cc2)N2CCN(C)CC2)cc1 (stereo unspecified) | 10700 nM
48 | FC(F)(F)c1ccc(CCNCC(c2ccc(C(F)(F)F)cc2)N2CCN(C3CCCCC3)CC2)cc1 (stereo unspecified) | 782 nM
49 | Cc1ccc(NC(=O)NCC(c2ccccc2)N2CCN(c3ccccc3)CC2)cc1 (stereo unspecified) | 8020 nM
50 | CN1CCN(C(CNCCc2ccccc2)c2ccc(C(F)(F)F)cc2)CC1 (stereo unspecified) | 4730 nM
51 | O=C(NCC(c1ccccc1)N1CCN(C2CCCCC2)CC1)Nc1ccc(F)cc1 (stereo unspecified) | 6360 nM
52 | COc1ccccc1NC(=O)NCC(c1ccc(C(F)(F)F)cc1)N1CCN(C)CC1 (stereo unspecified) | 3350 nM
53 | COc1ccccc1CCNCC(c1ccc(C(F)(F)F)cc1)N1CCN(C2CCCCC2)CC1 (stereo unspecified) | 118 nM
54 | COc1ccc(C(CNC(=O)Nc2ccc(F)cc2)N2CCN(C3CCCCC3)CC2)cc1 (stereo unspecified) | 1030 nM

Row | Structure (SMILES) | Ki
55 | Cc1ccc(NC(=O)NCC(c2ccccc2)N2CCN(C3CCCCC3)CC2)cc1 (stereo unspecified) | 5390 nM
56 | CN1CCN(C(CNC(=O)Nc2ccc(F)cc2)c2ccc(N(C)C)cc2)CC1 (stereo unspecified) | 7750 nM
57 | COc1ccc(C(CNCCc2ccc(C)cc2)N2CCN(c3ccccc3)CC2)cc1 (stereo unspecified) | 597 nM
58 | Cc1ccc(CCNCC(c2ccccc2)N2CCN(C)CC2)cc1 (stereo unspecified) | 11600 nM
59 | O=C(NCC(c1ccccc1)N1CCN(C2CCCCC2)CC1)Nc1cc(Cl)cc(Cl)c1 (stereo unspecified) | 1250 nM
60 | COc1ccc(C(CNCCc2ccc(C)cc2)N2CCN(C3CCCCC3)CC2)cc1 (stereo unspecified) | 914 nM
61 | COc1ccccc1NC(=O)NCC(c1ccc(C(F)(F)F)cc1)N1CCN(C2CCCCC2)CC1 (stereo unspecified) | 3650 nM
62 | O=C(NCC(c1ccccc1)N1CCN(c2ccccc2)CC1)Nc1ccc(F)cc1 (stereo unspecified) | 5550 nM
63 | CN(C)c1ccc(CCNCC(c2ccccc2)N2CCN(c3ccccc3)CC2)cc1 (stereo unspecified) | 1770 nM
64 | Cc1ccc(NC(=O)NCC(CC(C)C)N2CCN(c3ccc(Cl)c(Cl)c3)CC2)cc1 (stereo unspecified) | 179 nM
65 | COc1ccccc1C(CNC(=O)Nc1ccc(C)cc1)N1CCN(c2ccccc2)CC1 (stereo unspecified) | 3540 nM
66 | CC(C)(C)c1ccc(CCNCC(c2ccc(C(C)(C)C)cc2)N2CCN(C3CCCCC3)CC2)cc1 (stereo unspecified) | 349 nM
67 | Cc1cc(C)cc(NC(=O)NCC(CC(C)C)N2CCN(c3ccc(Cl)c(Cl)c3)CC2)c1 (stereo unspecified) | 313 nM
68 | CN1CCN(C(CNCCc2ccccc2)c2ccccc2)CC1 (stereo unspecified) | 21800 nM
69 | FC(F)(F)c1ccc(C(CNCCc2cc(Cl)cc(Cl)c2)N2CCN(C3CCCCC3)CC2)cc1 (stereo unspecified) | 129 nM
70 | CN(C)c1ccc(CCNCC(c2ccc(C(F)(F)F)cc2)N2CCN(C3CCCCC3)CC2)cc1 (stereo unspecified) | 1080 nM
71 | COc1ccccc1CC(=O)NCC(c1ccccc1OC)N1CCN(c2ccccc2)CC1 (stereo unspecified) | 6000 nM
